Measurements as given in ChEMBL document CHEMBL4732082, “Development of novel benzimidazole-derived neddylation inhibitors for suppressing tumor growth invitro and invivo” (Eur J Med Chem, 2021).

Assays:
[1] = molecular target: T1, NEDD8-activating enzyme E1 regulatory subunit (Homo sapiens) (UniProt Q13564); assay: Inhibition of NAE (unknown origin)-mediated neddylation assessed as suppression of cullin1-Nedd8 adduct formation at 25 uM preincubated for 10 mins followed by ATP addition and measured after 30 mins by immunoblot analysis relative to control; details: time 40.0 min
T1 sequence (whole entry): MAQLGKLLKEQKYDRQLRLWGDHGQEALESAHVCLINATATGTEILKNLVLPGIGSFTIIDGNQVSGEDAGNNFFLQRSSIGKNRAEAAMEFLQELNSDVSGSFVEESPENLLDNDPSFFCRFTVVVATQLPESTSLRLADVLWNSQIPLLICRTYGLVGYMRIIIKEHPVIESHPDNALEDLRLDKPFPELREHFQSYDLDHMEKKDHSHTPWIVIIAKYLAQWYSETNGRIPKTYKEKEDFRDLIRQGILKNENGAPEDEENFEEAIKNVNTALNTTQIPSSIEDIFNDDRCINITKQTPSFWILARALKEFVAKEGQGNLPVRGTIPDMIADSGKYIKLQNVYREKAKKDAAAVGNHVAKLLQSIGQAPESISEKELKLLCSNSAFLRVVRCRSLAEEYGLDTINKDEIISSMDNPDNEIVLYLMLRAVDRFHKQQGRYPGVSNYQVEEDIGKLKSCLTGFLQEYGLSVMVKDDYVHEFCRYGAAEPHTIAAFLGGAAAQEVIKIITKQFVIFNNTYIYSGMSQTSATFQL

A549 [2] = assay: Antiproliferative activity against human A549 cells assessed as inhibition of cell proliferation at 100 uM incubated for 48 hrs by CCK-8 assay relative to control; format: functional; parameters: scale not given: the % may be the effect or the level left
Procedure, shortened: (§1)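 Cells from ATCC, passaged six times, grown in DMEM with 10% FBS and penicillin/streptomycin at 37 °C under 5% CO2. Seeded at 2500 cells/well, cultured overnight, treated 48 h, viability read by CCK-8. Run in triplicate; values are the mean of three experiments.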

A549 [3] = assay: Antiproliferative activity against human A549 cells incubated for 48 hrs by CCK-8 assay; format: functional, cell-based; details: A549, 48 h; procedure, shortened: as §1
NCI-H1299 = assay: Antiproliferative activity against human H1299 cells incubated for 48 hrs by CCK-8 assay; format: functional, cell-based; details: NCI-H1299, 48 h; procedure, shortened: as §1
[4] = Cytotoxicity against human […] cells incubated for 48 hrs by CCK-8 assay; format: cell-based; procedure, shortened: as §1
BEAS-2B = assay: Cytotoxicity against human BEAS-2B cells incubated for 48 hrs by CCK-8 assay; format: cell-based; procedure, shortened: as §1
[5] = molecular target: T2, NEDD8-activating enzyme E1 catalytic subunit (Homo sapiens, UniProt Q8TBC4); assay: Inhibition of NAE (unknown origin)-mediated neddylation assessed as suppression of cullin1-Nedd8 adduct formation preincubated for 10 mins followed by ATP addition and measured after 30 mins by immunoblot analysis
T2 sequence (Q8TBC4 whole entry): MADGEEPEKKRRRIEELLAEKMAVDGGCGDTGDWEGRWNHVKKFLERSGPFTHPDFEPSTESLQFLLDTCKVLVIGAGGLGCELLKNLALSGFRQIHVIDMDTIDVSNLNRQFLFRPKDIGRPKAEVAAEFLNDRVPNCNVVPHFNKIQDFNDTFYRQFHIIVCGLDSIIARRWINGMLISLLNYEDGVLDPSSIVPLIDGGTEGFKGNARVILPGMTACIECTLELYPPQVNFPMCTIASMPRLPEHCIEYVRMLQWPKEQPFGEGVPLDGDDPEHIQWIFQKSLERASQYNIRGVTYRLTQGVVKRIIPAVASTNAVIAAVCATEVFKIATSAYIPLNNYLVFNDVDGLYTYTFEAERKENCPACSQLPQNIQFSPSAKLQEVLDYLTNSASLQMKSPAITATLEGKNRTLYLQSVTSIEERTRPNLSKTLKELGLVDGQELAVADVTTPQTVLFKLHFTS

SMILES | inhibition [1] [%] | Activity (A549 [2]) [%] | other results
CCOc1nc2cccc(C(=O)NCCc3ccccc3Cl)c2n1Cc1ccc(-c2ccccc2-c2nnn[nH]2)cc1 | 57.4 | 36.6 | –
NS(=O)(=O)OC[C@@H]1C[C@@H](n2ccc3c(N[C@H]4CCc5ccccc54)ncnc32)C[C@@H]1O [PEVONEDISTAT] | 90.5 | 91.4 | IC50 (A549 [3]): 0.63 µM; IC50 (NCI-H1299): 0.49 µM; IC50 [4]: 4.03 µM; IC50 (BEAS-2B): 1.22 µM
CCCNC(=O)c1cccc2nc(OCC)n(Cc3ccc(-c4ccccc4-c4nnn[nH]4)cc3)c12 | 32.6 | 12.5 | –
CCOc1nc2ccccc2n1Cc1ccc(-c2ccccc2-c2nn[nH]n2)cc1 | 18.9 | 9.5 | –
CCOc1nc2cccc(C(=O)NCCc3ccc([N+](=O)[O-])cc3)c2n1Cc1ccc(-c2ccccc2-c2nnn[nH]2)cc1 | 47.5 | 53.5 | –
CCOc1nc2cccc(C(=O)NCc3ccc4c(c3)OCO4)c2n1Cc1ccc(-c2ccccc2-c2nnn[nH]2)cc1 | 47.9 | 53.19 | –
CCOc1nc2cccc(C(=O)NOCc3ccccc3)c2n1Cc1ccc(-c2ccccc2-c2nnn[nH]2)cc1 | 39.8 | 24.3 | –
CCOc1nc2cccc(C(=O)NCCc3c[nH]c4ccccc34)c2n1Cc1ccc(-c2ccccc2-c2nnn[nH]2)cc1 | 74.7 | 71.6 | IC50 [5]: 9.94 µM; IC50 (A549 [3]): 19.1 µM; IC50 (NCI-H1299): 18.2 µM; IC50 [4]: 44.7 µM; IC50 (BEAS-2B): 37.9 µM
CCOc1nc2cccc(C(=O)Nc3ccc(S(N)(=O)=O)cc3)c2n1Cc1ccc(-c2ccccc2-c2nnn[nH]2)cc1 | 60.9 | 54.4 | –
CCOc1nc2cccc(C(=O)OC(C)OC(=O)OC3CCCCC3)c2n1Cc1ccc(-c2ccccc2)cc1 (stereo not drawn) | 29.5 | 34.2 | –
CCOc1nc2cccc(C(=O)NCc3ccco3)c2n1Cc1ccc(-c2ccccc2-c2nnn[nH]2)cc1 | 37.5 | 18.9 | –
CCOc1nc2cccc(C(=O)NC3CCCC3)c2n1Cc1ccc(-c2ccccc2-c2nnn[nH]2)cc1 | 39.7 | 11.9 | –
CCOc1nc2cccc(C(=O)NCCc3cccc(OC)c3)c2n1Cc1ccc(-c2ccccc2-c2nnn[nH]2)cc1 | 43.6 | 57.7 | –
CCOc1nc2cccc(C(=O)NCCc3ccc4c(c3)OCO4)c2n1Cc1ccc(-c2ccccc2-c2nnn[nH]2)cc1 | 35.7 | 14.2 | –
CCOc1nc2cccc(C(=O)OC(C)OC(=O)OC3CCCCC3)c2n1Cc1ccc(-c2ccccc2-c2nnnn2C)cc1 (stereo not drawn) | 41.2 | 16.8 | –
CCOc1nc2cccc(C(=O)NCCc3ccc(Br)cc3)c2n1Cc1ccc(-c2ccccc2-c2nnn[nH]2)cc1 | 66.1 | 51.4 | –
CCOc1nc2cccc(C(=O)OC(C)OC(=O)OC3CCCCC3)c2n1Cc1ccc(-c2ccccc2-c2nn[nH]n2)cc1 (stereo not drawn) [CANDESARTAN CILEXETIL] | 87.8 | 69.2 | IC50 (A549 [3]): 65.9 µM; IC50 [4]: 82.7 µM; IC50 (BEAS-2B): 79.8 µM
CCOc1nc2cccc(C(=O)NCCc3ccccc3)c2n1Cc1ccc(-c2ccccc2-c2nnn[nH]2)cc1 | 39.4 | 43.8 | –
CCOc1nc2cccc(C(=O)NC3CCCCC3)c2n1Cc1ccc(-c2ccccc2-c2nnn[nH]2)cc1 | 36.8 | 12.1 | –
CCOc1nc2cccc(C(=O)NCCCOC)c2n1Cc1ccc(-c2ccccc2-c2nnn[nH]2)cc1 | 27.9 | 10.1 | –
CCOC(=O)CNC(=O)c1cccc2nc(OCC)n(Cc3ccc(-c4ccccc4-c4nnn[nH]4)cc3)c12 | 46.5 | 32.7 | –
CCOc1nc2cccc(C(=O)NCCc3c(Cl)cccc3Cl)c2n1Cc1ccc(-c2ccccc2-c2nnn[nH]2)cc1 | 86.7 | 45.5 | –

SMILES | inhibition [1] [%] | Activity (A549 [2]) [%] | other results
CCOc1nc2cccc(C(=O)N[C@H]3CC[C@H](C(=O)OC)CC3)c2n1Cc1ccc(-c2ccccc2-c2nnn[nH]2)cc1 | 28.6 | 9.2 | –
CCOc1nc2cccc(C(=O)NCCc3ccc(F)cc3F)c2n1Cc1ccc(-c2ccccc2-c2nnn[nH]2)cc1 | 35.8 | 12.5 | –
CCOc1nc2cc(C(=O)OC(C)OC(=O)OC3CCCCC3)ccc2n1Cc1ccc(-c2ccccc2-c2nnn[nH]2)cc1 (stereo not drawn) | 44.7 | 33.3 | –
CCOc1nc2cccc(C(=O)NCCCCc3ccccc3)c2n1Cc1ccc(-c2ccccc2-c2nnn[nH]2)cc1 | 64.6 | <20 | –
CCOc1nc2cccc(C(=O)NCc3ccc(F)cc3)c2n1Cc1ccc(-c2ccccc2-c2nnn[nH]2)cc1 | 38.1 | 35.4 | –
CCOc1nc2cccc(C(=O)Nc3ccc(OC)cc3)c2n1Cc1ccc(-c2ccccc2-c2nnn[nH]2)cc1 | 25.8 | 10.5 | –
CCOc1nc2cccc(C(=O)Nc3ccc(F)cc3)c2n1Cc1ccc(-c2ccccc2-c2nnn[nH]2)cc1 | 45.3 | 66.3 | –
CCOc1nc2cccc(C(=O)Nc3ccccc3)c2n1Cc1ccc(-c2ccccc2-c2nnn[nH]2)cc1 | 34.6 | 13.1 | –
CCCC(=O)N(Cc1ccc(-c2ccccc2-c2nnn[nH]2)cc1)c1ccccc1C(=O)OC(C)OC(=O)OC1CCCCC1 (stereo not drawn) | 32.6 | 15.2 | –
CCOc1nc2cccc(C(=O)NCCc3ccc(Cl)cc3)c2n1Cc1ccc(-c2ccccc2-c2nnn[nH]2)cc1 | 47.6 | 36.2 | –
CCOc1nc2cccc(C(=O)NCCCNC3CCCCC3)c2n1Cc1ccc(-c2ccccc2-c2nnn[nH]2)cc1 | 29.4 | 11.2 | –
CCOc1nc2cccc(C(=O)NCCc3cc(Cl)ccc3Cl)c2n1Cc1ccc(-c2ccccc2-c2nnn[nH]2)cc1 | 82.9 | 77.6 | IC50 [5]: 6.67 µM; IC50 (A549 [3]): 39.3 µM; IC50 (NCI-H1299): 36.7 µM; IC50 [4]: 64.9 µM; IC50 (BEAS-2B): 80.8 µM
CCOc1nc2cccc(C(=O)NC(c3ccccc3)c3ccccc3)c2n1Cc1ccc(-c2ccccc2-c2nnn[nH]2)cc1 | 35.7 | 31.6 | –
CCOc1nc2ccc(C(=O)OC(C)OC(=O)OC3CCCCC3)cc2n1Cc1ccc(-c2ccccc2-c2nnn[nH]2)cc1 (stereo not drawn) | 43.2 | 56.9 | –
CCOc1nc2cccc(C(=O)Nc3ccc4c(c3)OCO4)c2n1Cc1ccc(-c2ccccc2-c2nnn[nH]2)cc1 | 34.9 | 16.7 | –
CCOc1nc2cccc(C(=O)OC(C)OC(=O)OC3CCCCC3)c2n1Cc1ccc(-c2ccccc2-c2noc(=O)[nH]2)cc1 (stereo not drawn) | 34.2 | 14.6 | –
CCOc1nc2cccc(C(=O)NC3CC3)c2n1Cc1ccc(-c2ccccc2-c2nnn[nH]2)cc1 | 30.9 | 11.3 | –
CCOc1nc2cccc(C(=O)NCCCN(C)C)c2n1Cc1ccc(-c2ccccc2-c2nnn[nH]2)cc1 | 29.5 | 9.8 | –
CCOc1nc2cccc(C(=O)Nc3ccncc3)c2n1Cc1ccc(-c2ccccc2-c2nnn[nH]2)cc1 | 39.8 | 39.5 | –
CCOc1nc2cccc(C(=O)NCCc3ccc(C)cc3)c2n1Cc1ccc(-c2ccccc2-c2nnn[nH]2)cc1 | 32.1 | 15.7 | –
CCOc1nc2cccc(C(=O)NCc3ccccc3)c2n1Cc1ccc(-c2ccccc2-c2nnn[nH]2)cc1 | 48.9 | 54.5 | –
